Data as given in ChEMBL document CHEMBL1158834, “Cytotoxic clerodane diterpenoids from Casearia membranacea” (2005).
≈ marks a conversion by molar mass, not a printed value.

Experiments:
Type in all cases: functional
KB = experiment: Cytotoxicity against human KB cells after 3 days by methylene blue staining; settings: 72 h, read-out: ED50 (the source's name)
How it was run: (§1)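 Cells grown in RPMI-1640 at 37 °C, 5% CO2, seeded at 2880 cells/well for 3 h, then given sample (prepared at 1, 10, 40 and 100 µg/mL) for 3 days at 37 °C. Fixed in 10% formaldehyde/0.9% saline, stained with 1% methylene blue in 0.01 M borate, eluted with EtOH/0.1 M HCl, A650 read. ED50 is the concentration halving absorbance versus untreated cells.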

DLD-1 = experiment: Cytotoxicity against human DLD1 cells after 3 days by methylene blue staining; settings: DLD-1, 72 h, read-out: ED50 (the source's name); how it was run: as §1
[1] = Cytotoxicity against human medulloblastoma cells after 3 days by methylene blue staining; settings: Medulloblastoma cell, 72 h, read-out: ED50 (the source's name); how it was run: as §1

C=CC(=C)CC[C@]1(C)[C@H]2C[C@H](OC(=O)C(C)CC)C=C3[C@H](OC(C)=O)O[C@H](OC(C)=O)[C@@]32[C@H](O)C[C@@H]1C (relative stereo)
EC50 (KB): 3.6 µg/mL (≈ 6.94 µM) | EC50 (DLD-1): 1.18 µg/mL (≈ 2.28 µM) | EC50 [1]: 1.93 µg/mL (≈ 3.72 µM)

C=CC(=C)CC[C@]1(C)[C@H]2C[C@H](OC(=O)C(C)CC)C=C3[C@H](OC(=O)CCC)O[C@H](OC(C)=O)[C@@]32[C@H](O)[C@H](OC(C)=O)[C@@H]1C (stereo partly drawn) [CASEAMEMBRIN D]
EC50 (KB): 5.57 µg/mL (≈ 9.21 µM) | EC50 (DLD-1): 1.81 µg/mL (≈ 2.99 µM) | EC50 [1]: 2.42 µg/mL (≈ 4 µM)

C=CC(=C)CC[C@]1(C)[C@H]2C[C@H](OC(=O)C(C)CC)C=C3[C@H](OC(C)=O)O[C@H](OC(C)=O)[C@@]32[C@H](OC(=O)CCC)C[C@@H]1C (stereo partly drawn) [CASEAMEMBRIN M]
EC50 (KB): 18.4 µg/mL (≈ 31.3 µM) | EC50 (DLD-1): 14.2 µg/mL (≈ 24.1 µM) | EC50 [1]: 14.4 µg/mL (≈ 24.5 µM)

C=CC(=C)CC[C@]1(C)[C@H]2C[C@H](OC(=O)CCC)C=C3[C@H](OC(C)=O)O[C@H](OC(C)=O)[C@@]32[C@H](O)[C@H](OC(C)=O)[C@@H]1C [CASEAMEMBRIN N]
EC50 (KB): 8.94 µg/mL (≈ 15.9 µM) | EC50 (DLD-1): 4.37 µg/mL (≈ 7.77 µM) | EC50 [1]: 3.27 µg/mL (≈ 5.81 µM)

C=CC(=C)CC[C@]1(C)[C@H]2C[C@H](OC(=O)CC(C)C)C=C3[C@H](OC(C)=O)O[C@H](OC(C)=O)[C@@]32[C@H](O)[C@H](OC(C)=O)[C@@H]1C [CASEAMEMBRIN O]
EC50 (KB): 6.94 µg/mL (≈ 12 µM) | EC50 (DLD-1): 2.54 µg/mL (≈ 4.4 µM) | EC50 [1]: 1.94 µg/mL (≈ 3.36 µM)

CO[C@@]12[C@H](COC(N)=O)C3=C(C(=O)C(C)=C(N)C3=O)N1C[C@@H]1N[C@@H]12 [MITOMYCIN]
EC50 (KB): 0.13 µg/mL (≈ 0.389 µM) | EC50 (DLD-1): 0.1 µg/mL (≈ 0.299 µM) | EC50 [1]: 0.1 µg/mL (≈ 0.299 µM)
